Compound activity from PubChem BioAssay.
SENP1 FRET inh: human SENP1 catalytic domain inhibitors, primary screen, biochemical, FRET, uHTS. Sentrin-specific protease 1 (Homo sapiens), Q9P0U3. recombinant SENP1 catalytic domain, CyPet-SUMO1-YPet FRET cleavage. inhibition, % at 10 µM. hit rate 0.21% among 360,000;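 active means inhibition at least 30% at 10 µM, raw YFP signal under a set limit, fluorescence ratio 0.5 to 1.5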;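 further: 0% = enzyme with DMSO and 100% = no enzyme wells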
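system = hSENP1 catalytic domain, recombinant | reagent = SFCypet-SUMO1-SFYpet substrate at 25 nM | doses = one dose per compound, 10 µM, 0.5% DMSO | incubation = enzyme reaction for 50 min at room temperature, dark | measured by = FRET, CFP and YFP emission | controls = no-enzyme low, enzyme-DMSO high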
SENP8 block-1: SENP8 protease inhibitors, primary screen, biochemical, luminescence; Sentrin-specific protease 8 (Homo sapiens), Q96LD8; purified SENP8, Z-RLRGG-aminoluciferin cleavage; inhibition, % at 10 µM; hit rate 1.2% among 330,000; AID 2540, 2010; in the data active means inhibition above about 50%
SENP7 block: SENP7 protease inhibitors, primary screen, biochemical, luminescence, uHTS. Sentrin-specific protease 7 (Homo sapiens), Q9BQF6. recombinant SENP7, Z-RLRGG-aminoluciferin luminescence, 40 min. inhibition, % at 5 µM. hit rate 1.5% among 330,000;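 active means inhibition above about 50% at the single test dose, limit read from the data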;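 further: plate controls were DMSO with enzyme for no effect and no enzyme buffer wells for full effect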
Target sequence (Q9BQF6 706-1050 limits assumed): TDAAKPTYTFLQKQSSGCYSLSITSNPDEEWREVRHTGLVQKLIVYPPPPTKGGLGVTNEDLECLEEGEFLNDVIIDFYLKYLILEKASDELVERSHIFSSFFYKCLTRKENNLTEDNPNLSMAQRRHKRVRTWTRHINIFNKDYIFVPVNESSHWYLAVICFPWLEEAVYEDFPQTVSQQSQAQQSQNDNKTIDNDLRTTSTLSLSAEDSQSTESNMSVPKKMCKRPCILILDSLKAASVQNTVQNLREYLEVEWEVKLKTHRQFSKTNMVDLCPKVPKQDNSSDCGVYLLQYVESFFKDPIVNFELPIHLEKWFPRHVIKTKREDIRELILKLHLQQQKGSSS
SENP6 inh: SENP6 protease inhibitors, primary screen, biochemical, luminescence, uHTS; Recombinant SENP6 catalytic domain, aminoluciferin luminescence; AID 2599, 2010; hit rate 1.8% among 330,000; Sentrin-specific protease 6 (Homo sapiens), Q9GZR1; inhibition, % at 10 µM;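 active means inhibition above about 50% at the single tested dose, limit read from the data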;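 further: plate controls were DMSO wells with enzyme for no effect and DMSO wells lacking enzyme for full effect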
HSP90 inh: HSP90 inhibitors, primary screen, cell lysate, luminescence. Heat shock protein HSP 90 (rabbit reticulocyte lysate; luciferase refolding). Rabbit reticulocyte lysate, luciferase refolding luminescence, 3 h. inhibition, % at 5.6 µM. hit rate 0.91% among 290,000. AID 1789, 2009;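 active means inhibition above the screen-wide mean plus 3 SD, computed separately per campaign, cut at about 16% in these data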;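 further: 0% = DMSO wells and 100% = 60 µM geldanamycin wells; inhibitors lower the luminescence because luciferase stays unfolded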
SENP8 block-2: human SENP8 protease inhibitors, primary screen, biochemical, fluorescence, Nedd8 protein substrate, uHTS; Sentrin-specific protease 8 (Homo sapiens), Q96LD8; recombinant SENP8; inhibition, % at 20 µM; hit rate 0.64% among 360,000; AID 602440, 2012; in the data active means inhibition mostly above about 40%, no sharp cut-off; inactive means mostly below about 27%
SENP8 confirm: SENP8 protease inhibitors, retest, confirmation, biochemical, luminescence, single concentration | shares compounds with SENP7 block | Recombinant SENP8, Z-RLRGG-aminoluciferin luminescence, 60 min | inhibition, % at 12.5 µM | hit rate 40% among 6,200 | AID 488912, 2010;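 active means mean inhibition across replicates above about 50%, limit read from the data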
SENP6 confirm: SENP6 protease inhibitors, confirmation, biochemical, luminescence, single concentration; shares compounds with SENP7 block; recombinant SENP6, Z-RLRGG-aminoluciferin luminescence; inhibition, % at 12.5 µM; hit rate 58% among 6,200
SENP7 conf: SENP7 protease inhibitors, retest, confirmation, biochemical, luminescence, single concentration; inhibition, % at 12.5 µM; AID 488917, 2010; recombinant SENP7, Z-RLRGG-aminoluciferin luminescence, 40 min; hit rate 69% among 6,200; shares compounds with SENP7 block
Casp3 SENP sel: caspase-3 protease inhibitors, confirmation, selectivity assay for SENP inhibitor project, biochemical, single concentration | shares compounds with SENP7 block | purified caspase-3, Z-DEVD-aminoluciferin luminescence, 60 min | inhibition, % at 12.5 µM | hit rate 60% among 6,200 | AID 488918, 2010;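 active means mean inhibition above about 50%, limit read from the data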;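 further: plate controls were enzyme with DMSO for no effect and wells without caspase-3 for full effect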
SENP luc ctr: counter-screen for SENP inhibitors: luminescence interference; inhibition, % at 12.5 µM; hit rate 39% among 6,200; shares compounds with SENP7 block; Pre-incubated SENP8/Z-RLRGG-aminoluciferin, luciferase luminescence interference;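 active means mean inhibition above about 50% when retested at one dose, limit read from the data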;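 further: plate controls were DMSO wells with completed reaction for no effect and substrate without enzyme for full effect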
* = called active by the depositor; . = not tested or not shown. A selection: hits, their analogues and other compounds. The true share with any hit is near 2.9%.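 How the source made its calls, unless noted: active means mean inhibition above about 50% in the one-dose retest (limit read from the data); inactive means the rest.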

SMILES	SENP1 FRET inh	SENP8 block-1	SENP7 block	SENP6 inh	HSP90 inh	SENP8 block-2	SENP8 confirm	SENP6 confirm	SENP7 conf	Casp3 SENP sel	SENP luc ctr
O=C(Nc1ccc2c(c1)OCCO2)C1CC1c1ccccc1 (stereo not drawn)	-1	-7	-2	-17	7	-14	.	.	.	.	.
COc1ccc(CNC(=O)COC(=O)c2cccn2C)cc1	0	3	-2	19	.	19	.	.	.	.	.
Cc1cc(Nc2ccc(O)cc2)ccc1N	.	15	10	15	.	.	.	.	.	.	.
CN1CCC(N(C)C(=O)c2ccc(Cl)c(S(=O)(=O)N(C)c3ccc(Cl)cc3)c2)CC1	-4	-10	10	-6	.	11	.	.	.	.	.
CCn1c(SCC(=O)N/N=C/c2ccccc2OCC(=O)O)nnc1-c1ccccc1	.	1	-4	70*	-4	.	-3	0	-3	6	7
CCOc1ncccc1C(=O)OCC(=O)c1cc(C)n(Cc2ccco2)c1C	1	37	36	71*	5	4	70*	66*	87*	58*	26
CCOC(=O)C1=C(C)NC(=S)NC1c1ccc(OCC(=O)N2CCCCCC2)c(OC)c1 (stereo not drawn)	3	-7	-5	-7	-3	-3	.	.	.	.	.
CCOc1ccccc1C(=O)Nc1cccc(-c2ccc(N3CCOCC3)nn2)c1	-1	55*	70*	78*	.	-15	24	68*	89*	63*	17
CC(=O)n1c2ccccc2c2ccccc21	1	-1	2	-21	-6	7	.	.	.	.	.
Fc1ccc(-c2nc(-c3cccs3)[nH]c2-c2ccc(F)cc2)cc1	16	-5	-2	7	1	-295	.	.	.	.	.
Cc1c(/C=N/O)sc2ccccc12	0	-4	14	-8	-2	9	.	.	.	.	.
CN(C(=O)COC(=O)c1cccc(S(=O)(=O)N(C)c2ccccc2)c1)C1CCCCC1	0	0	4	11	.	15	.	.	.	.	.
NS(=O)(=O)c1ccc(N/N=C/C=C/c2ccccc2[N+](=O)[O-])cc1	21	0	4	19	1	25	.	.	.	.	.
Cc1[nH]n(C2=NCCS2)c(=O)c1N=Nc1cccc(C(F)(F)F)c1	2	19	31	74*	3	30	35	30	26	48	4
COc1cc([N+](=O)[O-])ccc1-c1ccc(/C=C2\C(=O)ON=C2c2ccccc2)o1	1	.	.	.	.	32	.	.	.	.	.
Clc1ccc(-c2nc3ncccn3c2Nc2ccc3c(c2)OCO3)cc1	16	0	4	-13	2	7	.	.	.	.	.
Brc1ccc(-c2cn3nc4c(nc3n2)CCCC4)cc1	-15	74*	20	70*	1	-406	38	66*	60*	43	10
